# Source: PubChem
# LANA DNA inh = inhibitors of KSHV C-LANA binding to DNA, primary screen, biochemical, fluorescence polarization, FAM-LBS DNA, MBP-C-LANA, single point | Kaposi's sarcoma herpesvirus LANA C-terminal domain (residues 932-1162) DNA binding | inhibition, % at 9 µM | 340,000 tested, 0.078% active;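 active = highest replicate inhibition at or above 60% at 9 µM, even if other replicates fall short; inactive = all replicates below 60% inhibition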;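 also: 0% = neutral control wells and 100% = 4 µM acridine orange control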
# CAL PDZ FP-1 = CAL PDZ peptide-binding inhibitors, primary screen, biochemical, fluorescence polarization, Cer-tagged CAL PDZ, HTS; Golgi-associated PDZ and coiled-coil motif-containing protein (Homo sapiens), Q9HD26; purified CAL PDZ, TMR-peptide fluorescence polarization, 1 h; inhibition, % at 20 µM; 330,000 tested, 0.02% active;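 active = highest replicate inhibition of at least 40%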;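 also: plate controls were DMSO neutral control wells for no effect and unlabeled competitor peptide control wells for full effect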
#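 Test system: purified CerCALP PDZ construct; Compound dosing: one concentration, 20 µM compound; Also added: TMR-labelled reporter peptide T*-PRC34 bound in PDZ groove; Read-out: inhibition from polarization loss; Controls: unlabelled peptide and DMSO controls; Signal: FP readout, S and P plane fluorescence; Incubation: 1 h at RT.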
# Keap1-Nrf2 PPI = Keap1-Nrf2 protein-protein interaction inhibitors, primary screen, biochemical, fluorescence polarization, single point. Kelch-like ECH-associated protein 1 (Homo sapiens), Q14145. Keap1 Kelch-Nrf2 peptide fluorescence polarization, 1536-well. inhibition, % at 9.4 µM. 340,000 tested, 0.15% active; in the data active = inhibition above about 12%;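 also: human Keap1 Kelch domain with fluorescein labeled Nrf2 9mer peptide probe; 0% = neutral control wells and 100% = peptide positive control; higher means more block of Keap1 binding to Nrf2 peptide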
# A3G deaminase = APOBEC3G DNA deaminase inhibitors, primary screen, biochemical, fluorescence, single-stranded DNA substrate, uHTS; DNA dC->dU-editing enzyme APOBEC-3G (Homo sapiens), Q9HC16; recombinant A3G, ssDNA deamination FAM/TAMRA fluorescence; inhibition, % at 20 µM; 330,000 tested, 0.28% active; AID 493012, 2011;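 active = inhibition of at least 40% at 20 µM, with no more than 30% in the related APOBEC3A deaminase screen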;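 also: plate controls were DMSO wells with A3G for no effect and wells lacking A3G enzyme for full effect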
# Target sequence (Q9HC16 whole entry, looked up): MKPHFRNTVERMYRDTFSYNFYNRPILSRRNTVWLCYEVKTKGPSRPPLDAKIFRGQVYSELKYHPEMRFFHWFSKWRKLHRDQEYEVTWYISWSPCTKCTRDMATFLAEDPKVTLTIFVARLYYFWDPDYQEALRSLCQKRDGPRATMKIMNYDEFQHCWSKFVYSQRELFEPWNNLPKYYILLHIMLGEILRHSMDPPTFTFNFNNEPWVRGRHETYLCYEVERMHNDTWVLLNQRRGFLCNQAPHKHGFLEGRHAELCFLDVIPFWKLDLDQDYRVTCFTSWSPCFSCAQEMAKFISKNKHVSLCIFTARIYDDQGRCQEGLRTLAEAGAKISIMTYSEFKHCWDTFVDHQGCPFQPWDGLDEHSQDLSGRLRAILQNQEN
# APOBEC3A inh = APOBEC3A ssDNA deaminase inhibitors, primary screen, selectivity assay for APOBEC3G inhibitor project, biochemical, FAM/TAMRA oligo cleavage fluorescence. 330,000 tested, 0.41% active. recombinant A3A, FAM/TAMRA ssDNA deamination fluorescence. inhibition, % at 20 µM. DNA dC->dU-editing enzyme APOBEC-3A (Homo sapiens), P31941;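 active = at least 40% inhibition at 20 µM here, with at most 30% in a related deaminase screen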;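 also: plate controls were A3A with DMSO for no effect and wells lacking A3A enzyme for full effect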
# Target sequence (P31941 whole entry, looked up): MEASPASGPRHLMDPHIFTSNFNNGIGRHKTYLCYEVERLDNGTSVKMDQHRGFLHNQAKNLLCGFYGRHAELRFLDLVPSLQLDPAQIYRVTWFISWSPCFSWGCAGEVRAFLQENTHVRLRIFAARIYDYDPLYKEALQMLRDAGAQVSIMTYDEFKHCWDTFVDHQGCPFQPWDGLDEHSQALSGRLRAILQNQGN
# CAL PDZ FP-2 = untagged CAL PDZ binding inhibitors, primary screen, biochemical, fluorescence polarization, HTS; purified CAL PDZ, TMR-peptide fluorescence polarization, 1 h; inhibition, % at 24.9 µM; 300,000 tested, 0.92% active; AID 602252, 2012;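 active = mean inhibition of at least 30% with at least half of replicates also reaching 30%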;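 also: 0% = DMSO neutral control and 100% = excess unlabeled competitor peptide PRC23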
# A3G conf = APOBEC3G deaminase inhibitor retest, confirmation, biochemical, fluorescence, single-stranded DNA substrate, single concentration | shares compounds with A3G deaminase | recombinant A3G ssDNA deaminase, UDG/FAM-TAMRA fluorescence | inhibition, % at 20 µM | 890 tested, 72% active;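 active = inhibition reaching a set limit in any replicate at 20 µM, the limit being 80% of the first screen's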
# UDG ctr A3G = E. coli UDG inhibitors, confirmation, counter-screen for APOBEC3G inhibitor project, biochemical, single concentration, fluorescence, FAM/TAMRA oligo; 710 tested, under 10 active; UDG counterscreen; inhibition, % at 20 µM; shares compounds with A3G deaminase;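 active = compounds giving 40% or more inhibition at 20 µM in any one of the three replicates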;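 also: plate controls were DMSO wells with UDG and oligo for no effect and DMSO wells lacking both for full effect; inhibitors lower the FAM signal released by uracil excision and alkaline cleavage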
# The depositor's hits bear a star; x = not tested or not shown. Sampled rows, rich in hits. Any-hit rate of the full collection: about 1.7%.
SMILES,LANA DNA inh,CAL PDZ FP-1,Keap1-Nrf2 PPI,A3G deaminase,APOBEC3A inh,CAL PDZ FP-2,A3G conf,UDG ctr A3G
CCCCN1C(=O)C(=O)N(CC(=O)Nc2cc(S(=O)(=O)N(C)C)ccc2C)C1=O,-2,-1,-4,-5,2,-5,x,x
CCc1c(C)sc(NC(=O)Cn2nc(C)c([N+](=O)[O-])c2C)c1C(N)=O,0,-2,-7,52*,0,-8,24*,-4
C[C@H](CO)N1C[C@H](C)[C@@H](CN(C)C(=O)NC2CCCCC2)Oc2ccc(NS(=O)(=O)c3cn(C)cn3)cc2C1=O,0,-1,2,-6,-1,-1,x,x
CCC1CCc2c(sc(NC(=O)c3cnccn3)c2C(N)=O)C1 (centres undefined),3,0,4,58*,-2,-1,22,19
S=C(Nc1ccccc1Cl)NC1CCN(Cc2ccccc2)CC1,-1,-1,-6,-9,1,-4,x,x
COc1ccccc1-n1c(-c2ccccc2)n[nH]c1=S,-1,0,-2,68*,3,1,58*,-4
CC[n+]1c(/C=C2\C=C(C)CC(C)(C)C2)sc2ccccc21,1,-2,-5,50*,20,0,57*,x
Cn1nc(C(F)(F)F)c2cc(C(=O)O)sc21,0,0,-2,-3,-2,x,x,x
CN(c1ccc(C(=O)NCCCn2ccnc2)cc1)S(C)(=O)=O,4,-1,-4,-4,-5,-2,x,x
CCOC(=O)c1c(NC(=O)CSc2nnnn2-c2ccc(OC)cc2)sc(C)c1C,-1,-1,-1,45*,-1,x,77*,-3
Cn1c(=O)n(C)c2cc(S(=O)(=O)Nc3ccccc3C(=O)O)ccc21,-2,0,2,56*,4,3,3,x
CCN(CC)C(=O)Cn1cc(SCC(=O)NC2CCCC2)c2ccccc21,0,0,-5,-9,-3,-18,x,x
CC1CCCCC12NC(=O)N(CC(=O)OCC(=O)NC(=O)c1ccccc1)C2=O (centres undefined),0,-3,1,5,2,-8,x,x
COCCn1nnnc1C(c1cccs1)N1CCN(c2nc3ccccc3s2)CC1 (centres undefined),-2,-1,-5,57*,3,-3,0,x
COC(=O)c1ccccc1NC(=O)N1CCN(Cc2ccco2)CC1,1,-1,0,-3,-4,-3,x,x
Cc1ccccc1NC(=S)c1ccc2ccccc2n1,0,0,4,42*,-3,-24,40*,1
CCOc1ccc(Nc2nc3cc(S(=O)(=O)N(CC)CC)ccc3o2)cc1,-1,0,-1,50*,2,0,62*,-1
COc1ccc(S(=O)(=O)N2CCOCC2)cc1C(=O)N(C)Cc1ccco1,-1,1,-4,-2,2,1,x,x
CCn1cc(-c2ccnc3cc(C(=O)O)nn23)c(C)n1,0,1,-3,-2,-1,2,x,x
O=C(CSc1nc2ncc(Cl)cc2[nH]1)N(Cc1ccccc1)C1CCS(=O)(=O)C1 (centres undefined),-1,-3,-1,-3,0,7,x,x
Cc1cccc(Cn2c(C)c(C)c3cc(C(=O)NCCN4CCOCC4)ccc32)c1,-2,-3,1,1,-6,22,x,x
Cc1ccc(S(=O)(=O)N2CCOCC2)cc1NC(=O)Cn1c(=O)ccn(Cc2ccccc2)c1=O,1,0,3,x,x,3,x,x
CCC(C)NC(=O)C1(O)c2cc(Br)ccc2NC(=O)N1c1cccc(OC)c1 (centres undefined),3,0,3,-4,1,8,x,x
CCCCCN(C(=O)CCC(=O)OCC(=O)Nc1cccc(CC)c1)c1c(N)n(CCCC)c(=O)[nH]c1=O,1,-3,-3,-5,0,2,x,x
Cc1ccc(-n2c(N)c(C(N)=O)sc2=S)cc1,1,0,0,58*,1,-4,58*,-1
SMILES,LANA DNA inh,CAL PDZ FP-1,Keap1-Nrf2 PPI,A3G deaminase,APOBEC3A inh,CAL PDZ FP-2,A3G conf,UDG ctr A3G
S=c1[nH]nc(-c2cccs2)n1C1CCCCC1,x,x,x,45*,-8,x,83*,-3
CSc1nc(C(=O)N2CCCC(Nc3ccc(C)c(C)c3)C2)cs1 (centres undefined),0,1,-1,-1,3,x,x,x
O=C1CSc2ccc(C(=O)Nc3cccc(S(=O)(=O)Nc4ccc(Br)cc4)c3)cc2N1,1,-3,-7,49*,-4,-3,5,1
CCSC1=NC2(CCCCC2)Nc2sc3c(c21)CCCC3,0,0,-5,59*,1,-2,39*,x
O=C(c1cc([N+](=O)[O-])ccc1N1CCOCC1)N1CCCCC1,2,-2,-2,-5,-1,2,x,x
Cn1cccc1/C=N/n1c(-c2ccccc2)n[nH]c1=S,0,0,-2,43*,-3,0,81*,-3
CCCCCC(=O)N(O)C1CC(=O)N(c2ccccc2)C1=O (centres undefined),-3,-1,-3,42*,0,0,43*,7
CN(C1CCCCC1)C(CNS(=O)(=O)c1ccccc1)c1ccccc1 (centres undefined),1,-2,-2,1,0,-1,x,x
COCCCN(C(=O)C(C)Oc1ccc(Br)cc1)c1c(N)n(Cc2ccccc2)c(=O)[nH]c1=O (centres undefined),0,0,-1,-4,12,4,x,x
Cc1ccc(/C=N/n2c(-c3cccnc3)n[nH]c2=S)s1,-2,-1,-4,55*,-2,0,71*,2
Cc1cc(C)c2c(=O)n(CC(=O)N3CCC(Cc4ccccc4)CC3)sc2n1,x,x,x,43*,2,x,58*,x
